Compound activity: PubChem, Broad Institute
CDK5 p35 inh – inhibitors of human CDK5/p35 kinase | Q00535+Q15078 | Recombinant CDK5/p35, ADP-Glo luminescence, 60 min | inhibition, % at 10 µM | hit rate 0.01% among 330,000;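 active = highest replicate inhibition of at least 50% and at least 75% of replicates reaching 50%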
dFosB act – enhances mouse delta FosB homodimer DNA binding; activation, % at 25 µM; hit rate 0.99% among 340,000; purified delta FosB, TAMRA-CDK5 oligo fluorescence polarization; percent of positive-control signal above neutral wells;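 active = mean activation above about 17%, with every replicate also reaching it, limit read from the data, passing the limit was not always enough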
SR-BI DiI-HDL act – SR-BI HDL lipid transfer activation. CHO ldlA[mSR-BI] cells, DiI-HDL uptake fluorescence, 3 h; 100 = double the neutral-control signal. activation, % at 12.5 µM. hit rate 0.096% among 320,000. AID 504775;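 active = mean replicate activation of at least 60% and every replicate at or above 60%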
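Assay system: LDL receptor-deficient CHO ldlA cells overexpressing murine SR-BI / Medium: BSA-supplemented, HEPES-buffered Ham's F12, pH 7.4 / Probe or stimulus: DiI-labelled HDL at 10 µg/mL final / Timing: compound with DiI-HDL co-incubation, 3 h at 37 °C / Technique: bottom-read cell fluorescence after medium removal, ex 550/em 595 nm / Measure: HDL uptake via cellular fluorescence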
SR-BI HDL uptake – blocks mouse SR-BI lipid uptake from DiI-HDL | hit rate 0.96% among 320,000 | inhibition, % at 12.5 µM | Q61009 | ldlA[mSR-BI] CHO cells, DiI-HDL uptake fluorescence, 3 h;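 active = mean replicate inhibition of at least 70% and a set share of replicates each scoring 70 or more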
Target sequence (Q61009 whole entry, looked up): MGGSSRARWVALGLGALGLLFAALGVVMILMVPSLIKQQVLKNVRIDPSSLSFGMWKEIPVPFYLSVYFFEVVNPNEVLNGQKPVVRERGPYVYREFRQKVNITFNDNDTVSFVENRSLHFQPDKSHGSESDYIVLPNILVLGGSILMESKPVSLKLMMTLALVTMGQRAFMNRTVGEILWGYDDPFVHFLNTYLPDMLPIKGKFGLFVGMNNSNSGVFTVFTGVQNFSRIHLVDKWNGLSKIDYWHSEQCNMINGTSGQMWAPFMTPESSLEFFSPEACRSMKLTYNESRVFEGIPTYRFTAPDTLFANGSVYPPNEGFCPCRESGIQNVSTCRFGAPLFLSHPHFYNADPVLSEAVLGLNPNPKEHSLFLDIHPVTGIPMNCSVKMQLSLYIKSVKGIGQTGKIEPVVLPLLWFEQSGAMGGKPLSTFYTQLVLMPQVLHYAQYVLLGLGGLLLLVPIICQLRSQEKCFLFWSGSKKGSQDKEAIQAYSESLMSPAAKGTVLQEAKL
Hits are given with their value; n = inactive; u = inconclusive; x = no result shown. Compounds with a hit are over-represented: about 2% of the library has one in this group of screens.

SMILES | CDK5 p35 inh | dFosB act | SR-BI DiI-HDL act | SR-BI HDL uptake
O=C(N/N=C/c1ccc2c(c1)OCO2)c1ccc(COc2cccc3cccnc23)cc1 | n | u | n | 76
O=C(CCCN1C(=O)/C(=C/c2cccc(Br)c2)SC1=S)Nc1cccnc1 | n | 21.9 | n | n
Cn1cc(Br)c(C(=O)Nc2sc3c(c2C(N)=O)CCCC3)n1 | n | n | x | x
O=C(NNS(=O)(=O)c1ccccc1)C1CCN(S(=O)(=O)c2ccccc2)CC1 | n | n | n | n
Cc1ccccc1C(=O)Nc1nnc(CC(=O)N/N=C/c2cn(Cc3ccccc3)c3ccccc23)s1 | n | n | x | x
COc1ccc(Cl)cc1Nc1nc(-c2sc(NC(=O)c3ccco3)nc2C)cs1 | n | n | n | 88.6
COc1ccc(/C=C2\Sc3ccc(C(=O)NCc4cccnc4)cc3N(C)C2=O)cc1OC | n | n | n | 73.9
CCOc1ccc(C)cc1S(=O)(=O)n1cnc2ccccc21 | n | n | n | n
O=C(NNC(=O)c1cc(Cl)ccc1O)c1cccs1 | n | n | n | 89
Cc1ccc(NC(=O)CSc2nnc(NC(=O)C3CC3)s2)cc1C | n | n | x | x
CCc1ccc(NC(=O)c2cc(S(=O)(=O)N3CCc4ccccc43)cn2C)cc1 | n | n | n | n
COc1cc2ccccc2cc1C(=O)N(CCN(C)C)c1nc2c(OC)ccc(OC)c2s1 | n | u | n | n
O=C(Nc1ccccc1)c1sc2cc(C(F)(F)F)cnc2c1-c1cccs1 | n | n | n | 71
CCn1c(N)c(C(=O)NCc2cccnc2)sc1=S | n | n | n | n
COCCCNC(=S)Nc1cc2oc3ccccc3c2cc1OC | n | n | n | 88.1
O=C(NCCC(=O)N1CCN(S(=O)(=O)c2ccc(Cl)cc2)CC1)Nc1ccccc1 | n | n | n | n
Cc1cccnc1NC(=O)CN1C(=O)COc2ccc(Cl)cc21 | n | n | n | n
CC1=C(C)/C(=N\OS(=O)(=O)c2ccc(C)cc2)C=CC1=O | n | n | n | 91
CCOC(=O)/C=C/C(=O)Nc1cccc([N+](=O)[O-])c1 | n | n | n | n
O=C1NC(=O)C(c2ccccc2[N+](=O)[O-])=C1Nc1ccc(O)c(Cl)c1 | 66.5 | n | n | n
CC(CCC(C)C(C)(C)C)[C@@H]1CC[C@H]2C3C[C@H](OS(O)(=S)=S)[C@H]4C[C@H](OS(O)(=S)=S)[C@@H](OS(O)(=S)=S)C[C@]4(C)[C@H]3CC[C@]12C (stereo partly drawn) (tested in a mixture with another compound) | 80 | n | n | n
COc1cc([N+](=O)[O-])ccc1NC(=O)NCc1ccco1 | n | n | n | 72
CCN1C(=O)/C(=C\C=C2/C=CC=CN2CC)SC1=S | n | 25 | n | n
CC1CCN(C(=O)COC(=O)/C=C/c2ccco2)CC1 | n | n | n | n
COc1ccc(/C=C2\SC(=O)N(CC(=O)NCCC(C)C)C2=O)cc1OC | n | n | n | n
SMILES | CDK5 p35 inh | dFosB act | SR-BI DiI-HDL act | SR-BI HDL uptake
CC1(C)CC(CC(=O)NC(=S)Nc2ccc([N+](=O)[O-])cc2)C(=O)O1 (stereo not drawn) | n | n | n | 90
COCCn1c(C)cc(/C=N/NC(=O)c2cc3ccccc3cc2O)c1C | n | n | n | 95
O=C(O)c1cc2ccccc2c(N=Nc2cccnc2)c1O | n | n | n | n
O=C(NNC1=C(C(=O)C(F)(F)F)CCC1)c1ccc(Br)cc1 | n | n | n | 105
O=C(Nc1cc(Cl)ccc1-n1cncn1)C1CC1 | n | n | n | n
CCn1c(C(=O)NCc2cccnc2)cc2sc(Cl)cc21 | n | n | 418.3 | n
CN(Cc1ccccc1)C(=O)c1cccc(NC(=O)Cc2ccc(NC(=O)C3CCN(C(=O)C4CCC4)CC3)cc2)c1 | n | n | n | 92
COc1ccccc1-c1oc2ccccc2c1-c1ccc2cc[nH]c2c1 | n | n | n | 80
O=C1CC(c2cc(Br)ccc2F)c2cc3c(cc2N1)CCC3 (stereo not drawn) | n | 41.1 | n | n
CC1CC(C)CN(C(=O)CN(C)S(=O)(=O)c2ccc3c(c2)c(=O)n(C)c(=O)n3C)C1 (stereo not drawn) | n | n | n | n
C=CCn1c(SCC(=O)N(CCO)CCO)nc2sc3c(c2c1=O)CCC3 | n | n | n | n
Cc1ccc(-n2c(COc3c(C)cccc3C)nnc2SCC(=O)Nc2nccs2)cc1 | n | 21.4 | n | n
